Data from ChEMBL document CHEMBL1137681, “Design, synthesis and characterization of N9/N7-substituted 6-aminopurines as VEGF-R and EGF-R inhibitors” (Eur J Med Chem, 2009).
Calls of active or inactive are those of the source. The calls are words filed in the database; no cut-off is given here.

Tests used:
[1] = target: Serine/threonine-protein kinase PLK1 (Homo sapiens) (UniProt P53350); assay: Inhibition of PLK1 up to 100 uM
Procedure, shortened: (§1)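 Run in HEPES-NaOH pH 7.5 with MgCl2, MnCl2, orthovanadate, DTT, PEG20000 and 1% DMSO at 30 °C for 80 min. IC50 from 10 concentrations, singlicate.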

[2] = target: Insulin receptor (Homo sapiens) (UniProt P06213); assay: Inhibition of INSR up to 100 uM
[3] = target: Cyclin-dependent kinase 2 (Homo sapiens) (UniProt P24941); assay: Inhibition of CDK2/cyclin A up to 100 uM
Procedure, shortened: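 Buffer was HEPES-NaOH pH 7.5 with MgCl2/MnCl2, vanadate, DTT, PEG20000 and 1% DMSO. Run 80 min at 30 °C, H3PO4 stop, NaCl wash, scintillation read-out. IC50 from 10 concentrations, singlicate.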

[4] = target: T1, Receptor tyrosine-protein kinase erbB-2 (Homo sapiens, UniProt P04626); assay: Inhibition of ERBB2
T1 sequence (P04626 whole entry): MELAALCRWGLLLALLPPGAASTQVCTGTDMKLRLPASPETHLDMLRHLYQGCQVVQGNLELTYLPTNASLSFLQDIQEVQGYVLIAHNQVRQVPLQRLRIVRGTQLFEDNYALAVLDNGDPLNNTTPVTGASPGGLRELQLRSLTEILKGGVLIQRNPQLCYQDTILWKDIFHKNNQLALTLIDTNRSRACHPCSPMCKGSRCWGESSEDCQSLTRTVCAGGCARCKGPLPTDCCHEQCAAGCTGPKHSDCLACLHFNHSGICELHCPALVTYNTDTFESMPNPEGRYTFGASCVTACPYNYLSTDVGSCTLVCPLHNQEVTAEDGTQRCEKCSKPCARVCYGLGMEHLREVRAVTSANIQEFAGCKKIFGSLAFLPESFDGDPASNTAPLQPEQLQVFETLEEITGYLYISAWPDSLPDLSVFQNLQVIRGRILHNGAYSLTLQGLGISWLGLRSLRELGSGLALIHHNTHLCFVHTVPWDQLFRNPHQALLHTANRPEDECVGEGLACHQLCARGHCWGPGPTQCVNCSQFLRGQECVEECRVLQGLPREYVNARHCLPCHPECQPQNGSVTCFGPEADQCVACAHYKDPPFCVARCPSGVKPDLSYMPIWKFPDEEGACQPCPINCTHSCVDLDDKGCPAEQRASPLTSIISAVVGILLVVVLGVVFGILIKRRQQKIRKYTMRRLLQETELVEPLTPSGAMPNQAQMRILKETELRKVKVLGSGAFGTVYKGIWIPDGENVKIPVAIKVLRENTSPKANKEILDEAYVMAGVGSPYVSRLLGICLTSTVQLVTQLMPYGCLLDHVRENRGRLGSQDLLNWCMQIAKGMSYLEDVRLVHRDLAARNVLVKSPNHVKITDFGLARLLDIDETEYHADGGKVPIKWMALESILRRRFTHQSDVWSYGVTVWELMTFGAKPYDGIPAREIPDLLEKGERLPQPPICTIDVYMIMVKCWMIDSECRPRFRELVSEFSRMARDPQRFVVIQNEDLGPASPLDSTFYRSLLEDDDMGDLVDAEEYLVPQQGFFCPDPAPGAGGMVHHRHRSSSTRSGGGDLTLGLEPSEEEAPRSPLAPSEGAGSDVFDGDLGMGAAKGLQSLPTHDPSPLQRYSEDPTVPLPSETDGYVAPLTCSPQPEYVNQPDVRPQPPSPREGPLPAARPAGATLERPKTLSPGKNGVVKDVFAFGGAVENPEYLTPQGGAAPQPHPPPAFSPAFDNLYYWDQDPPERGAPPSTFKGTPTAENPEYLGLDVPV
Procedure, shortened: (§2)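 Buffer: HEPES-NaOH pH 7.5, Mg2+/Mn2+, vanadate, DTT, PEG20000, 1% DMSO. Incubated 30 °C for 80 min, stopped with 2% H3PO4, washed, and scintillation-counted. IC50 from 10 concentrations in singlicate.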

[5] = target: Focal adhesion kinase 1 (Homo sapiens) (UniProt Q05397); assay: Inhibition of FAK up to 100 uM; procedure, shortened: as §2
Sequence of Focal adhesion kinase 1 (Homo sapiens) (Q05397 2-1052 limits assumed): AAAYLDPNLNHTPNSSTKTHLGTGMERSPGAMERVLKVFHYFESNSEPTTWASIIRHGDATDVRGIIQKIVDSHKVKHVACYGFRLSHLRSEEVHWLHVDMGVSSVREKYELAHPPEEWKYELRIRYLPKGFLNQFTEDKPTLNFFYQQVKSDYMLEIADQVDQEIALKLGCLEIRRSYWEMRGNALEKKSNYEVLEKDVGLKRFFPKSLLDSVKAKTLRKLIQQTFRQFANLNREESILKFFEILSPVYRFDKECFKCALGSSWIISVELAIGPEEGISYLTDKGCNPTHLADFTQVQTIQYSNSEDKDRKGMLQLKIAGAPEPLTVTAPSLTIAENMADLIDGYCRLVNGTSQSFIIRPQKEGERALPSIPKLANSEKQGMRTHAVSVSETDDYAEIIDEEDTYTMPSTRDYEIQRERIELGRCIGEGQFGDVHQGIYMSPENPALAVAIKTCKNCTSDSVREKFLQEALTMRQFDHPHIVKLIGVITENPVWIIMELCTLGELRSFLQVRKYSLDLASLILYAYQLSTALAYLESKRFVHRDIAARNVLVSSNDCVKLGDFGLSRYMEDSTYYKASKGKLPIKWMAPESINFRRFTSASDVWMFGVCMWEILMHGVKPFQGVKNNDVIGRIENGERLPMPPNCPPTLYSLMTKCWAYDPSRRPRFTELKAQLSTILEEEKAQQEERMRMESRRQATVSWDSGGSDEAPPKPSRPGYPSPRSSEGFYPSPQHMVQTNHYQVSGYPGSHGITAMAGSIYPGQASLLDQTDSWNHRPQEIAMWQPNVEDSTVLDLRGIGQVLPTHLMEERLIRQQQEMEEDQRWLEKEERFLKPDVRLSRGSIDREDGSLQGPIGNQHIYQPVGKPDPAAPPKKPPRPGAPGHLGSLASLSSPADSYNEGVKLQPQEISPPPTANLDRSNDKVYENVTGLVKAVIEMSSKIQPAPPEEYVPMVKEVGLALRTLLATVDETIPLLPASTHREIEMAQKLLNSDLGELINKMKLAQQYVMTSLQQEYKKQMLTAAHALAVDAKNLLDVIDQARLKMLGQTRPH

[6] = target: T2, Proto-oncogene tyrosine-protein kinase Src (Homo sapiens, UniProt P12931); assay: Inhibition of SRC
[7] = target: T3, NUAK family SNF1-like kinase 1 (Homo sapiens) (UniProt O60285); assay: Inhibition of ARK5 up to 100 uM
T3 sequence (whole entry): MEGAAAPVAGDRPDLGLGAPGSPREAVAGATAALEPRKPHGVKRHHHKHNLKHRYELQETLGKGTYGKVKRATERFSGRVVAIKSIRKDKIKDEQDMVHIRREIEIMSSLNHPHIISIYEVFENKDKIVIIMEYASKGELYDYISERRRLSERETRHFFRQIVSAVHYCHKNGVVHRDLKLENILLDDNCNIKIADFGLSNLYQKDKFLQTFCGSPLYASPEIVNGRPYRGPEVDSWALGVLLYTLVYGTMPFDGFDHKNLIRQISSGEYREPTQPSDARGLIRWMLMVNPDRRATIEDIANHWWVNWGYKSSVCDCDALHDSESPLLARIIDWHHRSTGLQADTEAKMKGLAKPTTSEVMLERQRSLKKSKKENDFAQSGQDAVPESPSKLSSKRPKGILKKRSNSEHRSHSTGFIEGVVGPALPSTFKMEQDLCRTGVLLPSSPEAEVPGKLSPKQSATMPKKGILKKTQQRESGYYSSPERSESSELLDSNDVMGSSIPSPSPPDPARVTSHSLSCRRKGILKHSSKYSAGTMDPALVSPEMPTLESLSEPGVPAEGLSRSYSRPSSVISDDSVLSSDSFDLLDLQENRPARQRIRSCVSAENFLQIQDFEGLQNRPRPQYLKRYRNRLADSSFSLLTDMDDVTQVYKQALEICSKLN

[8] = target: T4, Aurora kinase A (Homo sapiens) (UniProt O14965); assay: Inhibition of Aurora A up to 100 uM
T4 sequence (whole entry): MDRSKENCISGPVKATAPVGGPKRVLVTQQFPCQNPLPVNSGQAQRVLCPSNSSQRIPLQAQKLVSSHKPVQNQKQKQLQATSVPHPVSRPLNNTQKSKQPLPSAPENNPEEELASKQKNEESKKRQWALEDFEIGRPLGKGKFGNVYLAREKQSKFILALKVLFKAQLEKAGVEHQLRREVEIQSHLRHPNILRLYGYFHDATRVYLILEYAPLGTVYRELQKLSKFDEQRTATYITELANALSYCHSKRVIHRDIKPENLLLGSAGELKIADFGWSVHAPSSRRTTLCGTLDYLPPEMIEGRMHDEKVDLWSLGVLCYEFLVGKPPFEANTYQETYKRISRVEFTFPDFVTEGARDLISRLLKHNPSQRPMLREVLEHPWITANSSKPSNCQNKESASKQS
Procedure, shortened: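 Buffer was HEPES-NaOH pH 7.5 with MgCl2, MnCl2, vanadate, DTT, PEG20000 and 1% DMSO. Run 80 min at 30 °C, quenched with 2% H3PO4, NaCl-washed, then scintillation-counted. IC50 fitted from 10 concentrations tested once each.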

[9] = target: Casein kinase II subunit alpha (Homo sapiens) (UniProt P68400); assay: Inhibition of CK2alpha1; procedure, shortened: as §1
Sequence of Casein kinase II subunit alpha (Homo sapiens) (P68400 whole entry, looked up): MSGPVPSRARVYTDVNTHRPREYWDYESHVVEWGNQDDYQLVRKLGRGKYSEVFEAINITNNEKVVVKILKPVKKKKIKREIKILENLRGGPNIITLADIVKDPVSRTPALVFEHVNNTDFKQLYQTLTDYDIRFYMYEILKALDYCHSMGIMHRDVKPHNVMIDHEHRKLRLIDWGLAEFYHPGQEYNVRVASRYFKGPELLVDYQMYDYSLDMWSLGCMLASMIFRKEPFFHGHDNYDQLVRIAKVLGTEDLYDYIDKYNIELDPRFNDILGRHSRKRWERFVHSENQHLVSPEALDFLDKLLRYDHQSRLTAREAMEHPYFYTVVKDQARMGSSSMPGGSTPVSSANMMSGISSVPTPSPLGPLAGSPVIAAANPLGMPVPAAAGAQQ

[10] = target: RAC-alpha serine/threonine-protein kinase (Homo sapiens) (UniProt P31749); assay: Inhibition of AKT1 up to 100 uM
Sequence of RAC-alpha serine/threonine-protein kinase (Homo sapiens) (P31749 whole entry): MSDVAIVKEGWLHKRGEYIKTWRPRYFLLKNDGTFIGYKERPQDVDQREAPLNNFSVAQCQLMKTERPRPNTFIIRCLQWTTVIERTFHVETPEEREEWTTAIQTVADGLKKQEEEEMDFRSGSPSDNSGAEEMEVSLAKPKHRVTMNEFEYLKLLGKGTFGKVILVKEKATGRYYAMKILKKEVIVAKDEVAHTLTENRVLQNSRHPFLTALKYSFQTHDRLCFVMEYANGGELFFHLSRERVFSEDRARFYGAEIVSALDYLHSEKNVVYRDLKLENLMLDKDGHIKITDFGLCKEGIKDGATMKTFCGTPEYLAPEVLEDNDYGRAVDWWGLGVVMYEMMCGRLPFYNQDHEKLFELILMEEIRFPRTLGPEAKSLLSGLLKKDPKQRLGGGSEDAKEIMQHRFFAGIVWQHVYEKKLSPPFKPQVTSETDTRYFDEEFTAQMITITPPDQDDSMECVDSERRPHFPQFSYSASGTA
Procedure, shortened: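 Radiometric kinase assay with recombinant AKT1 (50–400 ng) and GSK3(14-27) peptide substrate. Incubated 80 min at 30 °C, stopped with 2% H3PO4, washed with 0.9% NaCl. IC50 from 10 concentrations in singlicate.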

Angiopoietin-1 receptor = Angiopoietin-1 receptor (Homo sapiens, UniProt Q02763); assay: Inhibition of TIE2
Sequence of Angiopoietin-1 receptor (Q02763 whole entry): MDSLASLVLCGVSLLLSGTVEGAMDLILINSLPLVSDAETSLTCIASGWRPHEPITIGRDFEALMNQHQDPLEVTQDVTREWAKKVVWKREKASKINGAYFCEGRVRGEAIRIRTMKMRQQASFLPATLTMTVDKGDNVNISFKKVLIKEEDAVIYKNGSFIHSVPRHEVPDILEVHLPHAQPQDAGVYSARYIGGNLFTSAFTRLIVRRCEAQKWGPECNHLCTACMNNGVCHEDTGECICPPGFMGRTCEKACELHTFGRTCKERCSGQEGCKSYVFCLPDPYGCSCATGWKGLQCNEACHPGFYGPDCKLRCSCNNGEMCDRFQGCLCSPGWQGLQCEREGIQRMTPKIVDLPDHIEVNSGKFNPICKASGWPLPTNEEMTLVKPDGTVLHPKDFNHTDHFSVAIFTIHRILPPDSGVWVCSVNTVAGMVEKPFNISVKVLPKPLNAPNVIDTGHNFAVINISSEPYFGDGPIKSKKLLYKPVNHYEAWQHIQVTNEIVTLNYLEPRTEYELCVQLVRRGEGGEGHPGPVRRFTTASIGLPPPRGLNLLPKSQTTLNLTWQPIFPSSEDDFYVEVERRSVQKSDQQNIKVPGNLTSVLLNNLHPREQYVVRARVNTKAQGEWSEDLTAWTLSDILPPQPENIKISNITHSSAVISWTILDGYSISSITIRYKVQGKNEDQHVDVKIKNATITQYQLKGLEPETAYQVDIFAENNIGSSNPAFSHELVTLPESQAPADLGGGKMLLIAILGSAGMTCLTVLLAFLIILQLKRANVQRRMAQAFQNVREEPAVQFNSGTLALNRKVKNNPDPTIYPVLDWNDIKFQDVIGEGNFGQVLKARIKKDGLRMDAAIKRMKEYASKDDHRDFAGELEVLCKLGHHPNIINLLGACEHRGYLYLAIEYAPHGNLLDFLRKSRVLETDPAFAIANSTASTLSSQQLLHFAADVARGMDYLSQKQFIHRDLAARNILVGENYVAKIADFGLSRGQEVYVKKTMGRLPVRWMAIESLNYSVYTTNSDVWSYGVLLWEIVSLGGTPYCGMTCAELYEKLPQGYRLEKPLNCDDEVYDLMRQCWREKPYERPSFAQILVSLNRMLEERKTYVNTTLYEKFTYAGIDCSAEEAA

[11] = system: Serine/threonine-protein kinase Sgk1 (Homo sapiens), O00141 [S422D]; assay: Inhibition of SGK1 S422D mutant at 10 uM
[12] = target: Serine/threonine-protein kinase pim-3 (Homo sapiens) (UniProt Q86V86); assay: Inhibition of human PIM3 at 10 uM
[13] = target: Serine/threonine-protein kinase pim-1 (Homo sapiens) (UniProt P11309); assay: Inhibition of human PIM1 at 10 uM
[14] = target: Mitogen-activated protein kinase 10 (Homo sapiens) (UniProt P53779); assay: Inhibition of JNK3alpha1 at 10 uM
Aurora kinase B = Aurora kinase B (Homo sapiens, UniProt Q96GD4); assay: Inhibition of Aurora B at 10 uM
[15] = target: Lymphokine-activated killer T-cell-originated protein kinase (Homo sapiens) (UniProt Q96KB5); assay: Inhibition of PBK at 10 uM
[16] = target: MAP kinase-interacting serine/threonine-protein kinase 1 (Homo sapiens) (UniProt Q9BUB5); assay: Inhibition of MNK1 at 10 uM
[17] = target: Serine/threonine-protein kinase PAK 4 (Homo sapiens) (UniProt O96013); assay: Inhibition of human PAK4 at 10 uM
[18] = target: MAP/microtubule affinity-regulating kinase 3 (Homo sapiens) (UniProt P27448); assay: Inhibition of human MARK3 at 10 uM
[19] = target: Ephrin type-A receptor 2 (Homo sapiens) (UniProt P29317); assay: Inhibition of human EPHA2 at 10 uM
[20] = target: Serine/threonine-protein kinase PLK1 (Homo sapiens) (UniProt P53350); assay: Inhibition of human PLK1 at 10 uM
[21] = target: Insulin receptor-related protein (Homo sapiens) (UniProt P14616); assay: Inhibition of IRR at 10 uM
[22] = target: Serine/threonine-protein kinase B-raf (Homo sapiens, UniProt P15056, V600E); assay: Inhibition of BRAF V600E mutant
[23] = target: T2, Proto-oncogene tyrosine-protein kinase Src; assay: Inhibition of SRC up to 100 uM
[24] = target: T1, Receptor tyrosine-protein kinase erbB-2; assay: Inhibition of ERBB2 up to 100 uM; procedure, shortened: as §2

Sequence of Serine/threonine-protein kinase PLK1 (Homo sapiens) (P53350 whole entry): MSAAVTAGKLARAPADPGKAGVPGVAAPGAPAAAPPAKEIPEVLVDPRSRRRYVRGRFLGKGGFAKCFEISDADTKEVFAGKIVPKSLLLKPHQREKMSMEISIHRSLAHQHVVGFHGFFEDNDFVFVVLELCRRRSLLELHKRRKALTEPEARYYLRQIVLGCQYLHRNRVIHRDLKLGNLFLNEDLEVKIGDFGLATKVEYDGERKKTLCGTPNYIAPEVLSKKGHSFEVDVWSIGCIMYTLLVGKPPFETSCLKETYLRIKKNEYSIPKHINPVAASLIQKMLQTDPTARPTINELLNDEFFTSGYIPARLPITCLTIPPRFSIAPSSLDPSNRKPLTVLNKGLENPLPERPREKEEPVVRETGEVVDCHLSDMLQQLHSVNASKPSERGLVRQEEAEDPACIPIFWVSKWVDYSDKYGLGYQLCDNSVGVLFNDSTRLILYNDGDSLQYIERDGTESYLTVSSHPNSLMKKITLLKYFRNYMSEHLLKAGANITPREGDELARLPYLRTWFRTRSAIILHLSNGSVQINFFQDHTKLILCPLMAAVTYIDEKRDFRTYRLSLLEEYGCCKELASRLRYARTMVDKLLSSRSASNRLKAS

Structure (SMILES) | inhibition [1] | inhibition [2] | inhibition [3] | inhibition [4] | inhibition [5] | inhibition [6] | inhibition [7] | inhibition [8] | inhibition [9] | inhibition [10] | inhibition (Angiopoietin-1 receptor) | further results
Nc1ncnc2ncn(CC(=O)c3ccccc3)c12 | inactive | inactive | inactive | inactive | inactive | inactive | inactive | inactive | inactive | inactive | inactive | –
Nc1ncnc2c1ncn2CC(=O)c1ccccn1 | inactive | inactive | inactive | inactive | inactive | inactive | inactive | inactive | inactive | inactive | inactive | –
Nc1ncnc2c1ncn2CC(=O)c1ccccc1 | inactive | inactive | inactive | – | inactive | – | inactive | inactive | inactive | inactive | – | inhibition [23]: inactive; inhibition [24]: inactive
COc1ncnc2c1ncn2CC(=O)c1ccccc1 | inactive | inactive | inactive | inactive | inactive | inactive | inactive | inactive | inactive | inactive | inactive | –
Nc1ncnc2c1ncn2CC(=O)c1cccnc1 | inactive | inactive | inactive | inactive | inactive | – | inactive | inactive | inactive | inactive | inactive | IC50 [6]: 75 µM
COc1ncnc2ncn(CC(=O)c3ccccc3)c12 | inactive | inactive | inactive | inactive | inactive | inactive | inactive | inactive | inactive | inactive | inactive | –

Second part, led by results:

inhibition [1] | inhibition [2] | inhibition [3] | inhibition [4] | inhibition [5] | inhibition [6] | inhibition [7] | inhibition [8] | inhibition [9] | inhibition [10] | inhibition (Angiopoietin-1 receptor) | Structure (SMILES) | further results
inactive | inactive | inactive | inactive | inactive | – | inactive | inactive | inactive | inactive | – | Nc1ncnc2ncn(CC(=O)c3c[nH]c4ccccc34)c12 | inhibition [11]: inactive; inhibition [12]: inactive; inhibition [13]: inactive; inhibition [14]: inactive; inhibition (Aurora kinase B): inactive; inhibition [15]: inactive; inhibition [16]: inactive; inhibition [17]: inactive; inhibition [18]: inactive; inhibition [19]: inactive; inhibition [20]: inactive; IC50 (Angiopoietin-1 receptor): 95 µM
inactive | inactive | inactive | – | inactive | inactive | inactive | inactive | inactive | inactive | – | Nc1ncnc2c1ncn2CC(=O)c1c[nH]c2ccccc12 | IC50 [4]: 95 µM; inhibition [21]: 51%; inhibition [16]: 73%; IC50 [22]: 82 µM; IC50 (Angiopoietin-1 receptor): 85 µM
inactive | inactive | inactive | inactive | inactive | inactive | inactive | inactive | inactive | inactive | inactive | CN(C)c1ncnc2c1ncn2CC(=O)c1c[nH]c2ccccc12 | –
